According to ChEMBL document CHEMBL3124803, “Integrating docking scores, interaction profiles and molecular descriptors to improve the accuracy of molecular docking: toward the discovery of novel Akt1 inhibitors” (Eur J Med Chem, 2014):

Columns and labels:
[1] = system: OVCAR-8; assay: Cytotoxicity against human OVCAR8 cells assessed as growth inhibition after 72 hrs by MTT assay; type: functional, cell-based; settings: OVCAR-8, 72 h
Outline: (§1)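 Cells exposed to compound for 72 h, then MTT added. Formazan crystals dissolved in DMSO and absorbance read at 570 nm. Run in triplicate in three independent experiments. IC₅₀ (50% cell growth inhibition) derived by dose-effect analysis.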

[2] = biological target: RAC-alpha serine/threonine-protein kinase (Homo sapiens, UniProt P31749); assay: Inhibition of AKT1 (unknown origin) using ATP/eNOS as substrate incubated for 5 mins prior to substrate addition measured after 30 mins by fluorescence polarization assay
[3] = system: HCT-116; assay: Cytotoxicity against human HCT116 cells assessed as growth inhibition after 72 hrs by MTT assay; type: functional, cell-based; settings: HCT-116, 72 h; outline: as §1

RAC-alpha serine/threonine-protein kinase, sequence (P31749 whole entry): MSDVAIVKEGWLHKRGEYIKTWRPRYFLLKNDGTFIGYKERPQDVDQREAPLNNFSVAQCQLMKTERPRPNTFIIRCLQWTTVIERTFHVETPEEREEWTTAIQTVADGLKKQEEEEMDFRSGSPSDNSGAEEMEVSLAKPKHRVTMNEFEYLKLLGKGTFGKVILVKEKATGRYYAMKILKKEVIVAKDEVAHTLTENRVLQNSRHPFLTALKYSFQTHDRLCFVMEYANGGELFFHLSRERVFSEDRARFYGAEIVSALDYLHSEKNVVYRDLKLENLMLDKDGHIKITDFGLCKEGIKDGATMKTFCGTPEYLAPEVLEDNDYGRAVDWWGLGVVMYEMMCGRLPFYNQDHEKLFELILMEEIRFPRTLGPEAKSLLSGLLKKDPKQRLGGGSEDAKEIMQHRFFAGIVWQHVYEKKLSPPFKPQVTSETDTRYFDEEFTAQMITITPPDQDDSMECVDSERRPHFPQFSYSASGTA

Compound	IC50 [1]	IC50 [2]	IC50 [3]
Nc1ncnc(N2CCN(C(=O)C(N)Cc3ccc(Cl)cc3)CC2)c1Cl (racemic)	26.1 µM	0.017 µM	4.36 µM
Nc1ncnc(N2CCN(C(=O)C(N)Cc3ccccc3)CC2)c1Br (racemic)	–	0.432 µM	6.19 µM
Nc1ncnc(N2CCN(C(=O)[C@@H](N)Cc3ccccc3)CC2)c1Cl	–	1.83 µM	28.7 µM
NCC1(c2ccc(Cl)c(Cl)c2)CCN(c2cc(N)ncn2)CC1	–	4.32 µM	19.8 µM
Nc1ncnc(N2CCN(C(=O)C(N)Cc3ccc(Cl)cc3)CC2)c1Br (racemic)	22.7 µM	0.0077 µM	5.15 µM
CNc1cc(N2CCC(CN)(c3ccc(Cl)c(Cl)c3)CC2)ncn1	–	1.83 µM	16.7 µM
